# Experiment: Inhibition of Rickettsia prowazekii N-terminal His6-tagged methionine aminopeptidase 1 expressed in Escherichia coli DLB3 Rosetta cells at 10 uM using Met-AMC as substrate preincubated for 1 hr followed by 30 mins incubation after substrate addition measured after 90 mins in presence of MnCl2 by fluorescence assay relative to control
# Method in brief: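 Recombinant R. prowazekii MetAP with Mn(II) as the metal cofactor. Met-AMC substrate; release of free AMC is followed by fluorescence (excitation 360 nm, emission 460 nm). Activity is the slope of fluorescence versus time, compared with an uninhibited control.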
row,Structure (SMILES),inhibition
1,CCOC(=O)C(C)Sc1nnc(N)[nH]1 (centres undefined),36 to 55%
2,O=C(CSc1nnc(-c2ccco2)[nH]1)N1CCOCC1,24 to 40%
3,CC(C)N(C(=O)CSc1nnc(N)[nH]1)c1ccccc1,24 to 64%
4,O=C(O)c1cc(-c2cccnc2)on1,29 to 33%
5,CCOC(=O)c1cccc(CSc2nnc(N)[nH]2)c1,47 to 59%
6,CCc1n[nH]c(SCc2ccc([N+](=O)[O-])cc2)n1,1 to 27%
7,O=C(O)c1cscn1,35 to 41%
8,Cc1nc(-c2ccccn2)sc1C(=O)N1CCCCC1,15 to 20%
9,Nc1n[nH]c(SCCN2C(=O)c3ccccc3C2=O)n1,45 to 50%
10,Cc1c(C(=O)O)sc2ncn(C3CCCCC3)c(=O)c12,17 to 26%
11,Cc1cc(OC(C)C(=O)NN)cc(C)c1Cl (centres undefined),31 to 69%
12,Oc1ccc(-c2ccc(F)cc2)nn1,44 to 66%
13,O=C(O)c1cc(Br)c(Br)s1,30 to 64%
14,c1ccc(-c2n[nH]c(-c3ccccn3)n2)cc1,6 to 23%
15,O=C(O)c1cc([N+](=O)[O-])c(Cl)s1,7 to 63%
16,COC(=O)c1ccc(CSc2nnc(N)[nH]2)cc1,36 to 46%
17,CCc1ccc(C(=O)CSc2nnc(CC)[nH]2)cc1,9 to 47%
18,Cc1ccc2nc(-c3ccccn3)cc(C(=O)O)c2c1,28%
19,NCc1nnc(-c2ccccc2)o1,12 to 13%
20,O=c1cc(CN2CCCCCC2)occ1O,32 to 44%
21,Cc1ccc(-c2ccc(C(=O)O)s2)cc1,4 to 18%
22,Nc1n[nH]c(SCC(=O)c2cc3ccccc3o2)n1,21 to 28%
23,Cc1ccccc1-c1nnc(C(C)N)o1 (centres undefined),2 to 39%
24,Cc1cc(C)c(C(=O)O)c(O)n1,44 to 52%

row,Structure (SMILES),inhibition
1,Cc1cc(C(=O)O)nn1-c1cccc(Cl)c1,1 to 22%
2,Sc1n[nH]c(-c2csc3c2CCCC3)n1,45 to 49%
3,CC(=O)Nc1ccc(C(=O)CSc2nnc(C)[nH]2)cc1,1 to 39%
4,O=C(NCc1ccco1)c1ccc2nc(O)c(O)nc2c1,35 to 39%
5,c1ccc(-c2cc[nH]n2)nc1,2 to 52%
6,Cc1c(C(=O)O)sc2nc(C)n(C)c(=O)c12,22 to 34%
7,O=C(O)c1ccc(COc2ccc(F)cc2)o1,10 to 16%
8,O=C(O)c1ccc(S(=O)(=O)Cl)s1,2 to 36%
9,CCn1cnc2sc(C(=O)O)c(C)c2c1=O,7 to 47%
10,CCN1CCN(Cc2ccc(O)c3ncccc23)CC1,20 to 39%
11,c1ccn2c(C3CCCN3)nnc2c1 (centres undefined),2 to 51%
12,Cc1c(C(=O)O)sc2ncn(C3CCCC3)c(=O)c12,20 to 26%
13,NNC(=O)COc1cccc(Br)c1,1 to 45%
14,COc1cc(C=O)ccc1OCc1ccc(C(=O)O)o1,36 to 53%
15,O=c1[nH]c2cc(Cl)ccc2n(Cc2ccccc2)c1=O,1 to 62%
16,O=C(O)c1nn(-c2ccccc2)c2c1CCC2,45 to 51%
17,CC(C)CNC(=O)c1ccc2[nH]c(=O)c(=O)[nH]c2c1,35 to 44%
18,O=C(O)c1ccc(S(=O)(=O)c2ccccc2)s1,29 to 65%
19,Cc1cc(C)cc(OCCSc2nnc(N)[nH]2)c1,38 to 39%
20,COc1cccc(C(=O)Nc2ccsc2C(=O)O)c1,1 to 32%
21,COC(=O)CSc1n[nH]c(-c2ccncc2)n1,1 to 39%
22,N#CC1=C(c2ccccc2)CSC(c2ccccn2)=NC1=N,2 to 20%
23,CCc1nnc(SCC(=O)c2ccc(F)cc2)[nH]1,2 to 13%
24,COc1cccc(-c2nnc(-c3ccccc3N)[nH]2)c1,1 to 19%

row,Structure (SMILES),inhibition
1,Cc1nnc(C(N)c2ccccc2)o1 (centres undefined),5 to 8%
2,Cc1n[nH]c(SCc2ccc([N+](=O)[O-])cc2)n1,1 to 38%
3,NCc1nc(-c2ccc(F)cc2)no1,62 to 70%
4,CCc1ccc(OCCCSc2nnc(N)[nH]2)cc1,25 to 31%
5,Cc1cccc(-c2nnc(C(C)N)o2)c1 (centres undefined),1 to 43%
6,Cc1c(C(=O)O)sc2ncn(CC(=O)O)c(=O)c12,2 to 44%
7,O=C(O)c1ccc(S(=O)(=O)c2ccccc2)o1,18 to 49%
8,CC(Sc1nnc(N)[nH]1)C(=O)OC1CCCCC1 (centres undefined),46 to 54%
9,O=C1CCCN1c1ccc(S(=O)(=O)Nc2cccc3cccnc23)cc1,5 to 22%
10,Nc1cc(-c2ccccn2)n[nH]1,1 to 45%
11,Nc1cccc2c(-c3cccnc3)n[nH]c12,16 to 21%
12,Cc1cccn2c(=O)c3cc(C(=O)O)sc3nc12,31 to 36%
13,Cc1ccc(OCCCSc2n[nH]c(N)n2)cc1,42 to 51%
14,CC(=O)c1c(C(=O)O)nn(-c2ccc(Cl)cc2)c1C,17 to 20%
15,CSc1cc(C(=O)O)nc(-c2ccccn2)c1,36 to 68%
16,Nc1n[nH]c(SCC(=O)c2ccc([N+](=O)[O-])cc2)n1,19 to 53%
17,COC(=O)c1ccc(CSc2nc[nH]n2)o1,30 to 59%
18,CCOC(=O)CSc1nnc(N)[nH]1,18 to 34%
19,O=C(O)c1c(-c2ccccc2)c(-c2ccccc2)n[nH]c1=O,33 to 71%
20,Cc1ccc(S(=O)(=O)c2ccc(C(=O)O)s2)cc1,10 to 67%
21,Nc1n[nH]c(SCC(=O)c2cccc([N+](=O)[O-])c2)n1,8 to 49%
22,CN(C)c1cccc(-c2ccc(C(=O)NN)cc2)c1,29 to 56%
23,O=C(O)c1ccc(CSc2ccccc2)o1,5 to 34%
24,O=C(CSc1nnc(-c2ccco2)[nH]1)c1ccccc1,17 to 22%

row,Structure (SMILES),inhibition
1,O=C(O)c1cnccn1,42 to 45%
2,Cc1ccc(C(=O)CSc2nnc(N)[nH]2)cc1,17 to 52%
3,Cc1c(C(=O)O)sc2ncn(C)c(=O)c12,9 to 47%
4,Nc1nnc(SCC(=O)OCCCc2ccccc2)[nH]1,44 to 62%
5,COC(=O)CSc1nnc(-c2ccco2)[nH]1,13 to 27%
6,N#Cc1cccc(NCc2ccc(O)c3ncccc23)c1,1 to 5%
7,Cc1cccc2nc(C(=O)O)cn12,38 to 58%
8,CCCCOC(=O)CSc1nnc(N)[nH]1,39 to 62%
9,Cc1nnc(SCC(=O)N2CCCc3ccccc32)[nH]1,43 to 44%
10,O=C(O)CC(Sc1nnc[nH]1)c1ccc(Cl)cc1 (centres undefined),54 to 55%
11,Nc1nnc(SCC(=O)OC2CCCC2)[nH]1,53 to 59%
12,c1ccc(-c2nn[nH]n2)nc1,44 to 56%
13,CC(C)(C)C1CCc2n[nH]c(C(=O)O)c2C1 (centres undefined),1 to 41%
14,c1ccc(-c2nc3ccccc3[nH]2)nc1,1 to 35%
15,Nc1n[nH]c(SCc2c(Cl)cccc2Cl)n1,5 to 17%
16,COc1ccccc1OCc1ccc(C(=O)O)o1,6 to 17%
17,CC(C)(Oc1ccc(Cl)cc1)C(=O)NN,42 to 46%
18,Nc1n[nH]c(SCc2ccc(Br)cc2)n1,28 to 36%
19,CC(N)c1ncc(-c2ccc(F)cc2)o1 (centres undefined),46 to 50%
20,CC(C)OC(=O)CSc1nnc(N)[nH]1,23 to 38%
21,CC(C)(C)c1ccc(OCCSc2nnc(N)[nH]2)cc1,25 to 28%
22,c1ccn2c(C3CCCNC3)nnc2c1 (centres undefined),2 to 47%
23,CCc1nnc(SCC(=O)c2ccc(OC)cc2)[nH]1,1 to 22%
24,Nc1nnc(SCC(=O)OC2CCCCC2)[nH]1,60 to 68%

row,Structure (SMILES),inhibition
1,Cc1ccc(OCc2ccc(C(=O)O)o2)cc1,1 to 22%
2,C#CCSc1nc2sc(C(=O)O)c(C)c2c(=O)[nH]1,9 to 58%
3,COc1ccc(O)c(C2=NNC(c3ccc(F)cc3)C2)c1 (centres undefined),26 to 48%
4,Nc1nnc(SCc2cccc(Cl)c2)[nH]1,1 to 23%
5,O=C(O)c1nn(-c2ccccc2)c(=O)c2ccccc12,21 to 44%
6,CC(C)CCNC(=O)c1ccc2[nH]c(=O)c(=O)[nH]c2c1,49 to 54%
7,Cc1nc2sc(C(=O)O)c(C)c2c(=O)[nH]1,11 to 18%
8,O=C(O)c1ccc(S(=O)(=O)c2ccc(Cl)cc2)o1,41 to 68%
9,Cc1c(C(=O)O)sc2nc(CN(C)C)[nH]c(=O)c12,20 to 25%
10,COc1ccc(C=O)cc1OCc1ccc(C(=O)O)o1,36 to 65%
11,COCCn1cnc2sc(C(=O)O)c(C)c2c1=O,20 to 24%
12,Cc1cc(C)n(-c2ccc(Cl)c(C(=O)O)n2)n1,15 to 77%
13,NC(=O)CSc1nnc(-c2ccccc2)[nH]1,22 to 45%
14,Cc1cccc(CSc2nnc(N)[nH]2)c1,27 to 46%
15,CC(C)c1ccc2nc(-c3ccccn3)cc(C(=O)O)c2c1,18 to 56%
16,CC(=O)c1c(Nc2ccc(F)cc2)oc(C)cc1=O,23 to 58%
17,CCc1nnc(SCC(=O)c2ccccc2)[nH]1,1 to 40%
18,CCc1nnc(SCC(=O)c2ccc(C(C)C)cc2)[nH]1,9 to 44%
19,Nc1nnc(SCCCOc2ccc(Cl)cc2)[nH]1,22 to 32%
20,Cc1ccc(CSc2nnc(N)[nH]2)cc1,36%
21,Cc1ccc(S(=O)(=O)Cc2ccc(C(=O)O)o2)cc1,12 to 25%
22,Nc1n[nH]c(SCCOc2ccccc2)n1,28 to 29%
23,Nc1nnc(SCCCc2ccccc2)[nH]1,18 to 37%
24,Oc1ccc2nc(-c3ccccn3)oc2c1,1 to 43%

row,Structure (SMILES),inhibition
1,Nc1nnc(SCCOc2ccc(Cl)cc2)[nH]1,31 to 32%
2,O=C(CSc1nnc[nH]1)c1cccc2ccccc12,1 to 39%
3,Nc1nnc(SCCN2CCCCC2)[nH]1,1 to 34%
4,O=C(CSc1nnc(-c2ccco2)[nH]1)N1CCCCC1,1 to 48%
5,CC(C)OC(=O)c1ccc(CSc2nnc(N)[nH]2)cc1,59 to 66%
6,Cc1ccc(C(=O)NN)cc1,1 to 34%
7,O=C(O)c1cnc2c(ccc3ccccc32)c1O,22 to 43%
8,Nc1ccccc1-c1nnc2n1CCCCC2,5 to 46%
9,Oc1ccccc1-c1nncn1-c1ccccc1,14 to 46%
10,Sc1nnc(-c2ccc(Br)cc2)[nH]1,33 to 61%
11,O=C(O)c1cc(C2CC2)on1,28 to 30%
12,CCc1nnc(SCC(=O)c2ccc(Cl)cc2)[nH]1,9 to 23%
13,CN(C)Cc1c(C(=O)O)nc2ccccn12,11 to 20%
14,COc1ccc(C(=O)CSc2nnc(C)[nH]2)cc1C,16 to 56%
15,CC(C)N1CC(=O)C(c2nc3ccccc3[nH]2)=C1N,25 to 26%
16,CCCCCn1cnc2sc(C(=O)O)c(C)c2c1=O,34 to 57%
17,Cc1n[nH]c(SCC(=O)NCCc2ccccc2)n1,1 to 18%
18,Cc1ccc(C(=O)CSc2nnc(-c3ccco3)[nH]2)cc1,24 to 26%
19,O=C(O)c1cccnc1-c1ncccc1C(=O)O,13 to 49%

# Reference: ChEMBL document CHEMBL4118110, “The identification of inhibitory compounds of Rickettsia prowazekii methionine aminopeptidase for antibacterial applications” (Bioorg Med Chem Lett, 2018)
